Screening data: PubChem, Johns Hopkins Ion Channel Center
Compounds with a hit are over-represented: about 2.3% of the library has one in this group of screens.
TRPC6 act = mouse TRPC6 channel activators, primary screen, cell-based, HEK293, membrane potential dye. Short transient receptor potential channel 6 (Mus musculus), Q61143. B-score at 10 µM. AID 2550, 2010. 310,000 tested, 0.13% active. HEK293-TRPC6 membrane potential dye fluorescence; hits give high values;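 active means B-score of the integrated fluorescence ratio above library mean plus 3 SD, and starting fluorescence ratio within library mean plus 5 SD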;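 further: higher score means more depolarization so channel activation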
TRPC6 inh = mouse TRPC6 channel inhibitors, primary screen, cell-based, HEK293, membrane potential dye. 310,000 tested, 1.1% active. B-score at 10 µM. Short transient receptor potential channel 6 (Mus musculus), Q61143. ACh-evoked depolarization; hits give low values;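 active means B-score under library mean minus 3 SD, initial fluorescence not abnormally high, positive integrated signal ratio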;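 further: B-score derived from integrated fluorescence ratio over the kinetic read; more negative B-score means stronger inhibition of depolarization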
TRPC4 PAM = positive allosteric modulators of TRPC4, primary screen, cell-based, mouse TRPC4beta, HEK293 mu-opioid, Fluo-4 calcium. 310,000 tested, 0.42% active. DAMGO EC20, Fluo-4 Ca2+ flux; hits give high values. B-score at 10 µM;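 active means B-score of calcium response area above 5 SD of library B-scores, with initial fluorescence ratio within 5 SD of library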
Target sequence (Q9QUQ5 whole entry, looked up): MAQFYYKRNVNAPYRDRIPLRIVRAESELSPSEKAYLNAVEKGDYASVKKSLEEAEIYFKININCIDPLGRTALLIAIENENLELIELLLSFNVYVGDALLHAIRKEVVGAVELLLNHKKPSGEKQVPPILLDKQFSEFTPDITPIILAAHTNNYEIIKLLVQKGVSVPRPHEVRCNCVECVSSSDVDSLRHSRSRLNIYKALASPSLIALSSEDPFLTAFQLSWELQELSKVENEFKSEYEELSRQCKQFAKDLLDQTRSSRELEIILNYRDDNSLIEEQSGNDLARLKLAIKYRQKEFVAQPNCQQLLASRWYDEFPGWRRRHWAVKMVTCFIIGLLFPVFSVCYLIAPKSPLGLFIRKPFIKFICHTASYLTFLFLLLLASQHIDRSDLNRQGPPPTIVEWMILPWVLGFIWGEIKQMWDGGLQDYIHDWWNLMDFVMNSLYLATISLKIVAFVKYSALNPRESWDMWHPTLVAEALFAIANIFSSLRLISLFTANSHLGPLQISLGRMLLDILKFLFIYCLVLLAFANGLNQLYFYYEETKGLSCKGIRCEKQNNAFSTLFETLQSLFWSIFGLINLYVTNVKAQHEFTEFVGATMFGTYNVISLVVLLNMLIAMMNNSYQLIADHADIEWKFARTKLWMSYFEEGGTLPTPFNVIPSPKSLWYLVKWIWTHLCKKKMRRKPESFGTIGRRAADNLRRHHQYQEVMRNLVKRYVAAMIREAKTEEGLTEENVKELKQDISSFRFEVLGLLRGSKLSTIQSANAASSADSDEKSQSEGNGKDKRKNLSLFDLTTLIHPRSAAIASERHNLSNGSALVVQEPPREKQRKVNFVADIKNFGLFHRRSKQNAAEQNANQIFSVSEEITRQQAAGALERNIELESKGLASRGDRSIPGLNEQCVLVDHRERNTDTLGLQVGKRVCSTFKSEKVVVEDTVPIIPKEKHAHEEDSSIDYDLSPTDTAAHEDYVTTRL
TRPC4 act = activators of mouse TRPC4 channel, primary screen, Fluo4 calcium, HEK293 TRPC4beta/mu-opioid cells; Short transient receptor potential channel 4 (Mus musculus), Q9QUQ5; Fluo4 calcium fluorescence; hits give high values; 310,000 tested, 0.49% active; B-score at 10 µM;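 active means B-score above 5 SD of library B-scores, and initial fluorescence ratio not above library mean plus 5 SD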;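 further: positive B-score marks a calcium rise read as TRPC4 activation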
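Incubation: 45 min room-temperature Fluo4 loading, 110 s read / System: HEK293 cells stably co-expressing mouse TRPC4beta and mu-opioid receptor / Signal: Fluo4 fluorescence, kinetic / Control set: buffer (low) and maximal DAMGO (high) / Measure: integrated baseline-normalised fluorescence ratio, converted to per-well B score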
TRPC4 inh = inhibitors of mouse TRPC4 channel, primary screen, Fluo4 calcium, HEK293 TRPC4beta/mu-opioid cells. Short transient receptor potential channel 4 (Mus musculus), Q9QUQ5. DAMGO-evoked Fluo4 calcium flux; hits give low values. B-score at 10 µM. 300,000 tested, 0.39% active. AID 2247, 2010;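 active means B-score over 3 SD under the library average, no early fluorescence shift, positive overall ratio signal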
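Assay system: HEK293 cells with stable TRPC4beta plus mu-opioid receptor expression; Probe or stimulus: DAMGO in two steps, submaximal then maximal; Dosing: single-point compound dosing; Measured by: Fluo4 calcium-dye fluorescence, kinetic read; Read-out basis: B score from integrated Fluo4 fluorescence ratio.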
Of the large screens only hits and unclear results are named; the others gave an inactive call.

CC(C)CN(C(=O)COc1ccc(C(C)(C)C)cc1)C1CCS(=O)(=O)C1 (configuration not stated)	none
CCn1c(=O)c(CCC(=O)NCC2CCCO2)c(C)c2c(C)nn(-c3ccc(C)cc3)c21 (configuration not stated)	none
CCOC(=O)N1CCC(NC(=O)c2cccc3c2C(=O)N(c2ccc(OC)cc2)C3)CC1	TRPC6 inh -7.8
CN1CCN(C(=O)c2cccc(S(=O)(=O)N3CCCCC3)c2)CC1	none
Cc1ccc(NC(=O)CCCCCN2C(=O)[C@@H]3Cc4ccccc4CN3C2=O)cc1	none
O=C(NCc1ccccc1)c1c(Cl)nc(Cl)c(Cl)c1Cl	TRPC4 inh -6
CCCOC(=O)c1ccc(Cl)c(NC(=O)c2cccnc2)c1	none
N#Cc1ccsc1NC(=O)CCN1CCN(C(c2ccccc2)c2ccccc2)CC1	none
Cc1c(CCOC(=O)C23CC4CC(CC(C)(C4)C2)C3)sc[n+]1Cc1ccccc1	none
O=C(Nc1ccc(F)cc1F)c1ccco1	TRPC4 act 70
Cc1cc(=O)oc2cc(NC(=S)NCc3ccccn3)ccc12	TRPC4 inh -6
O=[N+]([O-])c1cc(Br)c(Nc2ccccc2)c([N+](=O)[O-])c1	none
CCCCN(C(=O)c1c(CC)noc1C)c1c(N)n(CCCC)c(=O)[nH]c1=O	none
CN(C)CCCN(Cc1cc2cc3c(cc2[nH]c1=O)OCO3)C(=S)NCc1ccco1	TRPC4 inh -6
O=C(NCc1ccccn1)Nc1cccc(Cl)c1Cl	none
CN(C)c1ccc(CN(C(=O)c2cccs2)C2CCS(=O)(=O)C2)cc1 (configuration not stated)	none
COC(=O)CCC(=O)Nc1nnc(C(F)(F)F)s1	none
CCc1ccc(S(=O)(=O)/N=C2\C=C(NS(=O)(=O)c3ccccc3)C(=O)c3ccccc32)cc1	none
O=C(Cc1cccc2ccccc12)Nc1ccc(O)cc1C(=O)O	none
CCCCN(CC)CCNC(=O)c1cc2c(=O)n(C)c3ccccc3c2s1	TRPC4 PAM 16
Cc1cc(NCc2ccccc2)nc2ccccc12	TRPC4 act 51, TRPC4 inh -7
Cc1cc(N2CCOCC2)nc2ccc(NC(=S)N3CCCCC3C)cc12 (configuration not stated)	none
COc1ccc(CNC(=O)Cc2cccs2)cc1	none
O=C(CN1CCN(Cc2ccccc2Cl)CC1)N=Nc1c(O)[nH]c2ccccc12	TRPC4 inh -6
COc1ccc(C[C@H]2CN3C(=NC[C@@H]3Cc3ccccc3)N2CCNC(=O)c2ccc(C)c(Br)c2)cc1	TRPC4 act 48
Cc1ccc(CN(C(=O)c2cc(=O)c3cc(C)cc(C)c3o2)C2CCS(=O)(=O)C2)cc1 (configuration not stated)	none
CCC(C)n1c(SCC(=O)Nc2cc(C)on2)nc2ccccc2c1=O (configuration not stated)	TRPC4 act 44
N=c1c(C(=O)NCCc2ccccc2)cc2c(=O)n3ccccc3nc2n1CC1CCCO1 (configuration not stated)	TRPC6 inh -5.1
CN1CCC(CNC(=O)Nc2ccccc2)(c2ccccc2)CC1	TRPC4 act 172
CC1CCCN(CCCNS(=O)(=O)c2cc(Br)cc3c2N(C(=O)C2CC2)CC3)C1 (configuration not stated)	TRPC4 act 73
Brc1cc(-c2ccccc2)nc(-c2ccccc2)n1	none
COc1ccc(C)cc1NC(=O)C(NCC(O)c1ccccc1)c1ccccc1 (configuration not stated)	none
CCOC(=O)C1CCN(c2cc3c(cc2NC(=O)c2ccccc2Br)n(C)c(=O)n3C)CC1	none
CCCOc1ccc(C2=CSC3=NCCN23)cc1[N+](=O)[O-]	TRPC6 inh -6.2
COc1ccccc1N1CCN(C(=O)c2coc(=O)c(Br)c2)CC1	none
O=c1ccc(-c2nc3ccccc3n2Cc2ccccc2Cl)c[nH]1	none
CCN(CC)S(=O)(=O)c1ccc(OC(C)C)c(NC(=O)C2=COCCO2)c1	none
CC(=O)c1ccccc1OCCCCN1CCCCC1	none
COC(=O)CC(NC(=S)NC(=O)c1ccccc1)c1ccc(Br)cc1 (configuration not stated)	TRPC4 PAM 72
CCCS(=O)(=O)c1c(S(=O)(=O)CCC)c2ccc(C(N)=O)cn2c1C(=O)c1ccc(OC)cc1	TRPC4 PAM 20
OCCC1CN(Cc2ccc(F)cc2)CCN1CCc1ccccc1 (configuration not stated)	none
CN1CCC(=O)N(CCOc2ccccc2)CC1	none
Nc1cc(N2CCCCC2)c([N+](=O)[O-])cc1Cl	TRPC4 inh -6
CCOC(=O)C1(CC2CC2)CCN(Cc2cnc(-c3ccccc3C)nc2)CC1	TRPC4 act 118
CC(C)(C)Cc1nc2ccccc2n1CCc1ccccc1	TRPC4 inh -7
O=C(CN(c1ccccc1)S(=O)(=O)c1ccccc1[N+](=O)[O-])Nc1cccnc1	none
CCCc1ccc(OCc2ccc(C(=O)N3CCCC3)o2)cc1	TRPC4 PAM 26
NC(=O)c1nsc(C(=O)N(Cc2ccco2)C(C(=O)NCC2CCCO2)c2ccc(O)cc2)c1N (configuration not stated)	none
CSCC[C@H](NC(=O)Nc1ccc(Oc2ccccc2)cc1)C(=O)O	none
OCCN(CCO)c1ncnc2c1sc1nc(N3CCOCC3)c3c(c12)CCCC3	TRPC4 PAM 15
CC(C)c1ccc(C(C)NCCS(=O)(=O)c2ccc(Br)cc2)cc1 (configuration not stated)	TRPC4 PAM 19
Cc1ccc(NC(=O)CCN2C(=O)C3CCCCC3C2=O)cc1[N+](=O)[O-] (configuration not stated)	none
O=C(NCc1ccccc1)C1=C[C@@H](c2ccc(Br)cc2)C[C@@H](OCc2ccc(CO)cc2)O1	none
COc1ccc(/C=C(\C#N)C(=O)OCC(=O)NCc2ccco2)cc1	none
COc1cc(/C=C2\SC(=S)N(NS(=O)(=O)c3ccc(C)cc3)C2=O)cc(OC)c1OC	TRPC4 inh -6
COc1ccc(/C=N/n2c(SC)nnc2-c2ccccc2)cc1C	TRPC4 PAM 34
C/C(=N/NC(=O)CNC(=O)CCc1ccccc1)c1ccc(Cl)c(Cl)c1	none
COc1ccc(C(=O)NNC(=S)NC(=O)C(C)(C)C)cc1	TRPC4 act 225
CC(C)COc1ccc(CN=C(N)N=C(N)N)cc1Cl	TRPC4 act 50
CC1Cc2cc(/C(O)=C3/C(=O)C(=O)N(CCCN4CCOCC4)C3c3ccc(C(C)C)cc3)ccc2O1 (configuration not stated)	none
O=C(N/N=C/c1ccc(F)cc1)c1cccc(NC(=O)c2ccc(F)cc2)c1	none
O=C(O)CCC1c2cc3c4cc2OC2Oc5cc6c(cc51)C(CCC(=O)O)c1cc5c7cc1OC(O6)c1cc6cc(c1)Oc1cc(cc(C(=O)O)c1)Oc1cc8cc(c1)C(Oc1cc(c(cc1C5CCC(=O)O)C3CCC(=O)O)OC(O4)c1cc(cc(c1)Oc1cc(cc(C(=O)O)c1)O8)Oc1cc(cc(C(=O)O)c1)Oc1cc(cc2c1)Oc1cc(cc(C(=O)O)c1)O6)O7 (configuration not stated)	TRPC6 act 186, TRPC4 act 43
Cc1cc2oc(C(=O)N(Cc3cccs3)C3CCS(=O)(=O)C3)cc(=O)c2cc1Cl (configuration not stated)	TRPC4 PAM 95
COc1ccc(-n2c(-c3ccc(Br)cc3)c[n+]3c2CCCCC3)cc1	TRPC4 inh -6
